Experimental data pooled from the literature.
Target: Cyclin-dependent kinase 18 (CDK18, Homo sapiens, UniProt Q07002)

Compound | effect on | technique | concentration | remaining binding
O=C(Nc1c[nH]nc1C(=O)NC1CCNCC1)c1cc(F)cc(F)c1 | binding | competition with immobilised ligand | 1 µM | 78%
O=C(Nc1ccc(Oc2ccc(F)cc2)cc1)N1CCc2ncccc2[C@H]1c1ccc(F)cc1 | cell-free assay | competition with immobilised ligand | 1 µM | 98%
N[C@H]1CCN(c2nccc(-c3cnn4ncccc34)n2)C1 | binding |  | 1 µM | 100%
CCN1CCN(Cc2ccc(C(=O)Nc3ccc(C)c(Oc4ccc5c(c4)CC(=O)N5)c3)cc2C(F)(F)F)CC1 | binding | competition with immobilised ligand | 1 µM | 100%
C[C@H]1CCN(c2nccc(-c3cnn4ncccc34)n2)C1 | binding |  | 1 µM | 100%
O=c1nc(-c2ccccn2)sc2ccccc12 | binding | competition with immobilised ligand | 1 µM | 94%
Cc1cnc(Nc2ccc(C(=O)N3CCC(N4CCCC4)CC3)cc2)nc1-c1cc2ccccc2s1 | binding | competition with immobilised ligand | 1 µM | 100%
CN(C)c1nccc(-c2cnn3ncccc23)n1 | binding |  | 1 µM | 89%
CNC(=O)Nc1ccc2c(c1)[C@@]1(CC2)OC(=O)N(CC(=O)N(Cc2ccc(F)cc2)[C@@H](C)C(F)(F)F)C1=O | cell-free assay | competition with immobilised ligand | 1 µM | 100%
c1cnn2ncc(-c3ccnc(N4CCC45COC5)n3)c2c1 | binding |  | 1 µM | 98%
CCC(=N\O)/C(C)=C/c1ccc(F)cc1 | cell-free assay | competition with immobilised ligand | 1 µM | 89%
COc1ccnn2ncc(-c3ccnc(N(C)C)n3)c12 | binding |  | 1 µM | 100%
FC(F)(F)Oc1cccc(-c2cnc3ccc(-c4ccncc4)nn23)c1 | cell-free assay | competition with immobilised ligand | 5 µM | 46%
O=C(NCCCN1CCOCC1)c1ccc(Nc2ncc(Cl)c(-c3ccc(Cl)s3)n2)cc1 | binding | competition with immobilised ligand | 1 µM | 70%
C[C@H](c1cccc(C#N)c1)n1cc(Cl)cc(C(N)=O)c1=N | cell-free assay | competition with immobilised ligand | 1 µM | 100%
F[C@@H]1CCN(c2nccc(-c3cnn4ncccc34)n2)C1 | binding |  | 1 µM | 86%
CCOC(=O)c1cc2cc(-c3cc(C(=O)NCc4ccc(C(=O)O)cc4)nn3C)ccc2[nH]1 | cell-free assay | competition with immobilised ligand | 0.1 µM | 100%
Nc1ncc2c(n1)-c1c([nH]c3ccc(C#CC4CC4)cc13)CCCC2 | binding | competition with immobilised ligand | 1 µM | 100%
COc1cnc(Nc2cccc(S(N)(=O)=O)c2)nc1N1CCN(c2ccccc2)CC1 | binding | competition with immobilised ligand | 1 µM | 98%
O=C(c1ccc(Nc2ncc(Cl)c(-c3ccc(Cl)s3)n2)cc1)N1CCC(N2CCCC2)CC1 | binding | competition with immobilised ligand | 1 µM | 43%
NS(=O)(=O)c1cc(NC(=O)C2(c3ccccc3Cl)CC2)ccc1Oc1cccc(Cl)c1 | cell-free assay | competition with immobilised ligand | 1 µM | 69%
CN1CCN(c2ccc(Nc3nccc(-c4ccccc4)n3)cc2C(F)(F)F)CC1 | binding |  | 10 µM | 23%
CNC(=O)[C@@H]1CC[C@@H](n2c(-c3ccc4cnccc4c3)nc3ccc(C(=O)NCc4cccc(C(N)=O)c4)cc32)C1 | binding | competition with immobilised ligand | 1 µM | 100%
